Source: PubChem
PRMT1 FP inh: inhibitors of human PRMT1; recombinant PRMT1, activity-based probe fluorescence polarization; Q99873; actives 1.3% (n = 370,000); AID 652257; inhibition, % at 2.79 µM;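 active = inhibition above about 21% made by adding two undisclosed values, limit read from the data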
Target sequence (Q99873 whole entry, looked up): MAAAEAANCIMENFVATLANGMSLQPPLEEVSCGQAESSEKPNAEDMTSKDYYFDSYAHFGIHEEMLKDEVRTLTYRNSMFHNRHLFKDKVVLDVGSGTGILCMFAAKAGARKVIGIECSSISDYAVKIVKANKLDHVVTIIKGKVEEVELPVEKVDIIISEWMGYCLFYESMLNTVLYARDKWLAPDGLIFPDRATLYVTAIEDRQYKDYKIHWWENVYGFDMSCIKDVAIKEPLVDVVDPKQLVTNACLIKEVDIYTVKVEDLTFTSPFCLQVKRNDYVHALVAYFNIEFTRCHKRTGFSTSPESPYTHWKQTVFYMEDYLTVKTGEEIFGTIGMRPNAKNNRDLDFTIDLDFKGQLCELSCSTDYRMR
HTRA1 inh: HTRA1 (human) protease inhibition; inhibition, % at 5.96 µM; recombinant HTRA1, FP-rhodamine activity-based probe, fluorescence polarization; actives 0.5% (n = 340,000); in the data active = inhibition above about 36%;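 also: 0% = enzyme with DMSO and 100% = wells lacking enzyme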
SIAE primary: inhibitors of human sialic acid acetylesterase SIAE. Q9HAT2. SIAE FP-Rh probe binding, fluorescence polarization. inhibition, % at 9.66 µM. actives 0.69% (n = 370,000). AID 1053197;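 active = inhibition above a cutoff: mean of compounds within the control limits plus 3 SD of those, cut at about 17% in these data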;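 also: 0% = plate median of compound wells and 100% = probe without SIAE protein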
TCR-CD3 inh: blocks the human TCR-CD3 interaction; AID 651800; actives 0.37% (n = 360,000); TAMRA-labeled TCR probe fluorescence, biochemical; inhibition, % at 9.4 µM; in the data active = inhibition above about 19%;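 also: recombinant mutant TCR 2C K166C tagged with TAMRA read by polarization; 0% = receptor in buffer alone and 100% = receptor with positive control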
ABHD4 inh: ABHD4 (mouse) inhibition, primary FP screen; Q8VD66; purified mABHD4, FP-Rh probe fluorescence polarization; inhibition, % at 8.92 µM; actives 0.54% (n = 370,000);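 active = inhibition exceeding the mean over every tested compound plus 3 SD, cut at about 30% in these data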;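 also: 0% = plate median of compound wells and 100% = S159A mutant with DMSO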
Target sequence (Q8VD66 whole entry, looked up): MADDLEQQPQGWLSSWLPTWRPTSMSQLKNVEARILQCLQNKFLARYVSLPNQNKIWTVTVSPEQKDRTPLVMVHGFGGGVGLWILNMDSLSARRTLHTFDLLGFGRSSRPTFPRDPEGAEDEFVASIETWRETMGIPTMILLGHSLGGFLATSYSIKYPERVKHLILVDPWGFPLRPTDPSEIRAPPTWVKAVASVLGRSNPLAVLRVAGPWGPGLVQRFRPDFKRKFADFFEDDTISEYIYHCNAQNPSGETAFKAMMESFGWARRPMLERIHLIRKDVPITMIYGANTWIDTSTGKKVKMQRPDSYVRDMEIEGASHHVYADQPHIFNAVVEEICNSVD
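Test system: mABHD4 protein | Buffer or medium: HEPES pH 7.0 buffer, 150 mM NaCl, 0.01% Pluronic F-127 | Probe or stimulus: FP-Rh fluorescent activity-based probe, added after compound pre-incubation | Timing: Pre-incubation 45 min, probe exposure 60 min, at 25 °C | Technique: Fluorescence polarization, excitation 525 nm, emission 598 nm, BODIPY TMR filters | Repeats: Single well per compound (singlicate)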
PAD4 FP inh: blocks human protein arginine deiminase 4; AID 485272; Q9UM07; recombinant PAD4, RCA probe fluorescence polarization; inhibition, % at 6.36 µM; actives 0.41% (n = 330,000);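 active = percent inhibition above a cutoff equal to the mean of all tested compounds plus 3 SD, cut at about 15% in these data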;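 also: 0% = PAD4 with RCA probe and DMSO and 100% = probe without PAD4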
PRMT1 inh conf: confirmation of human PRMT1 inhibitors; shares compounds with PRMT1 FP inh; inhibition, % at 2.79 µM; recombinant His-PRMT1, activity-based probe fluorescence polarization; actives 42% (n = 3,300);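 active = mean inhibition across replicates above the hit cutoff derived for the earlier primary screen, cut at about 22% in these data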
* hit, by the source's call; · = not tested or not shown. An excerpt weighted towards active compounds, which were near 2.9% of everything screened.

SMILES	PRMT1 FP inh	HTRA1 inh	SIAE primary	TCR-CD3 inh	ABHD4 inh	PAD4 FP inh	PRMT1 inh conf
CC(=O)c1ccc(-n2c(C)ccc2-c2ccccc2)cc1	33.4*	3.8	0.9	-3.3	0.4	-3.2	2.2
N#Cc1cccc(S(=O)(=O)NCC(=O)NCCCc2ccccc2)c1	0.3	-7.7	3.3	-0.4	7.3	-6.7	·
CCn1c(=S)sc2c(=O)n(-c3ccccc3)c(=S)[nH]c21	6.5	-21.1	-1.9	6.1	0.2	4.9	·
O=C(CN1C(=O)C2(OCCCO2)c2ccccc21)NCc1ccc2ccccc2c1	3.1	·	-5.1	·	4.5	·	·
Cc1n[nH]c(=O)c2c(NC(=O)CSc3ccc(F)cc3)oc(C)c12	4.7	2.9	2.7	-7.2	4.5	-5.2	·
CN(CC(=O)N1CCOCC1)C(=O)CSc1nc2ccccc2s1	26.5*	3.7	10.2	-3.2	-2.6	0.8	33.6*
COc1ccc(OC)c(/C=C/c2ccc3cccc(O)c3n2)c1	3.2	-2.1	4.4	-4.1	-0.7	-8.3	·
O=C(CSCC(=O)c1ccccc1)Nc1ccccc1Cl	98.5*	-2.1	2.8	-3.9	8.2	0.4	27.9*
COc1cccc(-c2cccc3c4c([nH]c23)[C@@H]2C[C@H]3[C@@H](C(=O)N2CC4)[C@H](C)ON3C)c1	2.2	·	4.7	5.3	-0.6	·	·
Cc1ccc(NC2=C(N3CCCCC3)C(=O)c3ccccc3C2=O)cc1	7.5	1.7	-7.7	-4.9	9.4	-3.0	·
CN1C2=N[C@@H](c3ccc4ccccc4c3)CC(=O)N2/C(=C\c2ccccc2)[C@H]1c1ccccc1	17.9	·	-2.1	·	-9.3	·	·
O=C(O)Cc1sc(N/N=C\c2ccncc2)nc1-c1ccccc1	40.7*	-0.4	3.8	-6.9	12.6	-4.2	10.5
CN1C=CC2=C(C#N)C(N)C(C#N)(C#N)[C@H](c3ccccc3)[C@H]2C1 (some centres undefined)	26.2*	4.3	7.9	1.3	14.7	0.1	9.8
O=C(CSc1nnc(-c2cccnc2)n1Cc1ccco1)Nc1ccc(Cl)cc1	0.8	·	1.5	·	-2.1	·	·
CCOC(=O)NC1(NC2CCCCC2)Oc2ccccc2O1	19.3	14.7	4.7	-5.2	26.2	5.3	·
CCOC(=O)c1c(-c2ccc(C)o2)csc1NC(=S)NC(=O)c1ccccc1Br	54.5*	-59.8	-12.0	6.0	-53.2	-3.9	0.7
COc1ccccc1/C=C/C=N/n1c(-c2cc(-c3ccccc3)n[nH]2)n[nH]c1=S	26.1*	-34.8	-32.4	-3.1	-7.4	4.8	22.6*
COc1ccc(S[C@]2(C(=O)N3CCOCC3)CC(=O)N(C(=O)C3CC3)[C@@H]2c2ccc(OC)cc2)cc1	36.2*	·	4.2	·	3.6	·	27.0*
COc1ccc(C(c2nnnn2C(C)(C)C)N2CCN(c3nc4ccccc4s3)CC2)cc1 (centres undefined)	-2.7	-4.8	-4.3	3.2	2.6	·	·
O=C1CC(NC23CC4CC(CC(C4)C2)C3)C(=O)N1c1ccc2c(c1)OCO2 (centres undefined)	65.0*	6.2	0.9	-4.9	1.8	5.3	13.0
COc1ccc2cc(C(c3nnnn3C(C)(C)C)N3CCSCC3)c(=O)[nH]c2c1 (centres undefined)	34.4*	-1.6	5.7	3.8	-0.4	-3.8	-6.1
CCNc1nc(SCC(N)=O)nc2sc3c(c12)CCN(C)C3	60.5*	7.1	1.9	7.2	6.4	·	16.1
CC(C)(C)S(=O)(=O)N1Cc2cc(CO)ccc2[C@@H]1CCO	-0.6	·	2.4	-11.6	-2.5	·	·
Clc1ccccc1N1CCN(C2=Nc3ccccc3Sc3ccccc32)CC1	10.0	·	6.5	·	-0.6	·	·
Cc1ccc(NC(=O)CSc2nccn(-c3ccc4c(c3)OCCO4)c2=O)cc1	19.2	-6.3	-3.3	9.9	-0.7	-0.3	·
SMILES	PRMT1 FP inh	HTRA1 inh	SIAE primary	TCR-CD3 inh	ABHD4 inh	PAD4 FP inh	PRMT1 inh conf
COC(=O)[C@]12C[C@H](CC(=O)NCc3ccc(OC)c(OC)c3)C(=O)N(Cc3cccc4ccccc34)C1=C[C@H](COCc1ccccc1)O[C@@H]2C	-1.8	·	-3.6	·	-10.8	·	·
Oc1cccc(-c2sc3ccccc3c2-c2ccc(OCCN3CCCCC3)cc2)c1	-3.7	·	-3.5	5.9	15.7	·	·
COCCCNC1=C(Cl)C(=O)c2ccccc2C1=O	-1.6	7.5	-3.5	6.6	3.5	-11.2	·
CCC(C)(C)n1nnnc1C(c1cc2cc(OC)ccc2[nH]c1=O)N1CCc2ccccc21 (centres undefined)	5.7	-5.9	-5.7	-5.3	0.5	2.0	·
Cc1ccc(C(=O)N(C)[C@H]2C[C@H]3c4[nH]c5c(-c6ccc7c(c6)OCO7)cccc5c4CCN3C[C@H]2[C@H](C)O)cc1	-0.7	·	-1.8	·	-0.2	·	·
CC(=O)C(=Nc1cccc(Cl)c1)NNc1ccccc1C	83.1*	0.5	5.0	1.6	28.7	-6.0	2.8
COCCNC(=O)c1ccc(C)c(S(=O)(=O)Nc2ccc(C)cc2)c1	35.9*	10.1	2.5	5.6	-3.3	2.4	0.1
C=CCNC(=O)Nc1ccc2c(c1)[C@]1(CC(=O)N(CC(C)C)C1c1ccccc1)C(=O)N2C (some centres undefined)	3.5	·	-3.7	·	3.5	·	·
S=C(NC1CC1)SCc1ccco1	47.9*	0.1	9.0	7.7	22.9	-2.0	11.8
O=C(NN=Cc1cccc(OCc2ccccc2)c1)c1cc(-c2ccc(Cl)cc2)n[nH]1	-2.9	·	-128.6	·	-69.2	·	·
Cc1sc2ccccc2[n+]1CC(=O)O	48.2*	-2.0	3.3	-4.2	-1.1	8.0	53.9*
c1ccc([C@H]2CN3C(=N2)Sc2ccccc23)cc1	28.9*	-7.0	-6.7	1.0	-1.4	13.6	20.3
CCOP(=O)(OCC)c1ccc2c(c1)C(=O)c1ccccc1-2	1.1	·	-0.8	·	0.2	·	·
COC(=O)[C@]1(CNC(=O)c2cc(F)ccc2F)CC(=O)N(C)[C@@H]1c1ccccc1	-7.4	·	3.2	·	1.1	·	·
FC(F)(F)c1ccccc1Cc1c(-c2ccco2)nc2c3ccccc3ccn12	32.1*	·	-10.7	-2.4	-2.8	·	23.4*
Cc1ccc(C)c(NC(=S)c2nc3ccccc3s2)c1	28.9*	6.2	-2.2	-3.8	-7.5	3.1	8.8
O=S(=O)(/C=C/C=C/S(=O)(=O)c1ccccc1)c1ccccc1	25.3*	-0.6	-1.7	6.6	2.4	·	28.4*
CCOC(=O)C1=CC[C@@H](c2ccccc2)N(S(=O)(=O)c2ccc(C)cc2)[C@H]1C#N	27.5*	·	3.7	3.8	6.7	·	22.3*
C/C(=N\NC(=O)c1ccccc1)c1cc2cc([N+](=O)[O-])ccc2oc1=O	-1.6	6.8	9.3	8.3	3.4	-6.0	·
CC(C)c1csc(CN2CCC(C(=O)Nc3cccc(-c4ccco4)c3)CC2)n1	27.1*	-35.5	-21.2	-7.0	-20.8	·	-0.6
CCN=C1SC(C(=O)NCCc2ccccc2)CC(=O)N1CC (centres undefined)	39.0*	-3.1	0.5	5.2	-6.2	1.6	0.3
CCOC(=O)[C@H]1[C@H]2COc3ccccc3[C@@H]2N2C(=O)CN(Cc3ccc(C)cc3)C(=O)[C@@]12C	50.2*	-14.0	-8.3	5.7	-5.6	2.0	8.4
